For assay [1], the target named is microRNA 21. Nature of the assay: Binding affinity to 5'-FAM/3'-DAB-labeled UGUCGGGUAGCUUAUCAGACUGAUGUUGACUGUUGAAUCUCAUGGCAACACCAGUCGAUGGGCUGUCUGACA pre-miRNA-21 (unknown origin) assessed as dissociation constant incubated for overnight in presence of double stranded 15-mer 5'-CGTTTTTATTTTTGC-3' DNA by fluorescence based assay. In kind it is nucleic-acid assay.

Assay [2] deals with microRNA 21. Description: Selectivity index, ratio of Kd for 5'-FAM/3'-DAB-labeled UGUCGGGUAGCUUAUCAGACUGAUGUUGACUGUUGAAUCUCAUGGCAACACCAGUCGAUGGGCUGUCUGACA pre-miRNA-21 (unknown origin) in presence of double stranded 15-mer 5'-CGTTTTTATTTTTGC-3' DNA to Kd for 5'-FAM/3'-DAB-labeled UGUCGGGUAGCUUAUCAGACUGAUGUUGACUGUUGAAUCUCAUGGCAACACCAGUCGAUGGGCUGUCUGACA pre-miRNA-21 (unknown origin). In kind it is nucleic-acid assay.

In assay [3] the target is microRNA 21. Description: Binding affinity to 5'-FAM/3'-DAB-labeled UGUCGGGUAGCUUAUCAGACUGAUGUUGACUGUUGAAUCUCAUGGCAACACCAGUCGAUGGGCUGUCUGACA pre-miRNA-21 (unknown origin) assessed as dissociation constant incubated for overnight in presence of Saccharomyces cerevisiae tRNA by fluorescence based assay. It is filed as nucleic-acid assay.
In assay [4] the target is microRNA 21. Description: Binding affinity to 5'-FAM/3'-DAB-labeled UGUCGGGUAGCUUAUCAGACUGAUGUUGACUGUUGAAUCUCAUGGCAACACCAGUCGAUGGGCUGUCUGACA pre-miRNA-21 (unknown origin) assessed as dissociation constant incubated for overnight by fluorescence based assay. In kind it is nucleic-acid assay.
Assay [5] addresses microRNA 21. Nature of the assay: Inhibition of 5'-FAM/3'-DAB-labeled UGUCGGGUAGCUUAUCAGACUGAUGUUGACUGUUGAAUCUCAUGGCAACACCAGUCGAUGGGCUGUCUGACA pre-miRNA-21 (unknown origin) biogenesis incubated for 30 mins in presence of human recombinant dicer by FRET based assay. In kind it is nucleic-acid assay. The method, boiled down:
(§1)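 FRET cleavage assay on a 72-mer pre-miR-21 carrying 5′-fluorescein and 3′-dabcyl. Substrate is processed by recombinant Dicer, E. coli RNase III or MCF7 cell lysate across a range of ligand concentrations. Cleavage raises fluorescence. IC50 from duplicates over three independent experiments.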

Assay [6] concerns the target microRNA 21. Nature of the assay: Inhibition of 5'-FAM/3'-DAB-labeled UGUCGGGUAGCUUAUCAGACUGAUGUUGACUGUUGAAUCUCAUGGCAACACCAGUCGAUGGGCUGUCUGACA pre-miRNA-21 (unknown origin) biogenesis preincubated for 30 mins followed by Escherichia coli RNase III addition and measured after 1 hr by fluorescence based assay. It is filed as nucleic-acid assay. The method, boiled down: as §1

In assay [7] the test system is microRNA 21. Nature of the assay: Selectivity index, ratio of Kd for 5'-FAM/3'-DAB-labeled UGUCGGGUAGCUUAUCAGACUGAUGUUGACUGUUGAAUCUCAUGGCAACACCAGUCGAUGGGCUGUCUGACA pre-miRNA-21 (unknown origin) in presence of tRNA to Kd for 5'-FAM/3'-DAB-labeled UGUCGGGUAGCUUAUCAGACUGAUGUUGACUGUUGAAUCUCAUGGCAACACCAGUCGAUGGGCUGUCUGACA pre-miRNA-21 (unknown origin). In kind it is nucleic-acid assay.

The target in assay [8] is microRNA 21. Nature of the assay: Inhibition of 5'-FAM/3'-DAB-labeled UGUCGGGUAGCUUAUCAGACUGAUGUUGACUGUUGAAUCUCAUGGCAACACCAGUCGAUGGGCUGUCUGACA pre-miRNA-21 (unknown origin) biogenesis preincubated for 30 mins followed by MCF7 cell lysate addition and measured after 1 hr by fluorescence based assay. The method, boiled down:
as §1

Assay [9] relates to microRNA 21. Nature of the assay: Binding affinity to 5'-FAM/3'-DAB-labeled UGUCGGGUAGCUUAUCAGACUGAUGUUGACUGUUGAAUCUCAUGGCAACACCAGUCGAUGGGCUGUCUGACA pre-miRNA-21 (unknown origin) assessed as pre-miRNA-21-compound complex formation by measuring Gibbs free energy. It is filed as nucleic-acid assay. The essentials: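 ΔG°T obtained from the fluorescence binding assay on 5′-FAM-pre-miR-21, run at several temperatures (278–308 K). Enthalpic (ΔH°) and entropic (−TΔS°) contributions are derived from these values.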

For the molecule `NC[C@@H]1O[C@H](O[C@H]2[C@@H](O)[C@H](O[C@@H]3[C@@H](O)[C@H](N)C[C@H](N)[C@H]3O[C@H]3O[C@H](CN)[C@@H](O)[C@H](O)[C@H]3N)O[C@@H]2Cn2cc(CCC(=O)Nc3cccc(-c4csc(NC(=O)[C@@H](N)Cc5c[nH]cn5)n4)c3)nn2)[C@H](N)[C@@H](O)[C@@H]1O`, the Kd stood at 171 nM in assay [1], 134 nM in assay [3] and 128 nM in assay [4]. Moreover, the Ratio came out at 1.3 in [2] and 1 in assay [7]. The values for the IC50 in assay [5], in assay [6] and in [8] were less than 5000 nM, 1260 nM and 3100 nM, respectively.
For the molecule `CC(=O)Nc1nc(-c2cccc(NC(=O)CCC(=O)N[C@@H](Cc3cn(C[C@H]4O[C@@H](O[C@@H]5[C@@H](O)[C@H](N)C[C@H](N)[C@H]5O[C@H]5O[C@H](CN)[C@@H](O)[C@H](O)[C@H]5N)[C@H](O)[C@@H]4O[C@H]4O[C@@H](CN)[C@@H](O)[C@H](O)[C@H]4N)nn3)C(=O)N[C@@H](CCCCN)C(N)=O)c2)cs1`, the deltaG in assay [9] is -9.92 kcal/mol. The Kd in assay [1] was found to be 95.7 nM; in assay [3], 51 nM; in assay [4], 50.7 nM. For the same molecule, the values for the Ratio in [2] and in assay [7] were 1.9 and 1, respectively. Also, the concentration for half-maximal inhibition (IC50) in [5] is less than 5000 nM.
For the molecule `Cc1ccc(C(=O)Nc2nc(-c3cccc(NC(=O)CCC(=O)N[C@@H](Cc4cn(C[C@H]5O[C@@H](O[C@@H]6[C@@H](O)[C@H](N)C[C@H](N)[C@H]6O[C@H]6O[C@H](CN)[C@@H](O)[C@H](O)[C@H]6N)[C@H](O)[C@@H]5O[C@H]5O[C@@H](CN)[C@@H](O)[C@H](O)[C@H]5N)nn4)C(=O)N[C@@H](C)C(N)=O)c3)cs2)cc1`, the Kd in [1] is 261 nM; in assay [3], 170 nM; in assay [4] it was 128 nM. The Ratio in assay [2] worked out at 2; in assay [7] it was 1.3. Besides, the IC50 in assay [5] is less than 5000 nM.
For `CC(=O)Nc1nc(-c2cccc(NC(=O)CCC(=O)N[C@@H](Cc3cn(C[C@H]4O[C@@H](O[C@@H]5[C@@H](O)[C@H](N)C[C@H](N)[C@H]5O[C@H]5O[C@H](CN)[C@@H](O)[C@H](O)[C@H]5N)[C@H](O)[C@@H]4O[C@H]4O[C@@H](CN)[C@@H](O)[C@H](O)[C@H]4N)nn3)C(=O)N[C@@H](C)C(N)=O)c2)cs1`, the Kd in [1] came out at 187 nM; in [3], 151 nM; in [4], 133 nM. In addition, the Ratio in [2] was 1.4; in assay [7], 1.1.
As to `C[C@H](NC(=O)[C@H](Cc1cn(C[C@H]2O[C@@H](O[C@@H]3[C@@H](O)[C@H](N)C[C@H](N)[C@H]3O[C@H]3O[C@H](CN)[C@@H](O)[C@H](O)[C@H]3N)[C@H](O)[C@@H]2O[C@H]2O[C@@H](CN)[C@@H](O)[C@H](O)[C@H]2N)nn1)NC(=O)CCC(=O)NCCn1ccc(=O)[nH]c1=O)C(N)=O`, the Kd in assay [1] is 1460 nM; in [3], 807 nM; in assay [4], 641 nM. Besides, the Ratio is 2.3 in [2] and 1.3 in assay [7].
With `Cc1ccc(C(=O)Nc2nc(-c3cccc(NC(=O)CCC(=O)N[C@@H](Cc4cn(C[C@H]5O[C@@H](O[C@@H]6[C@@H](O)[C@H](N)C[C@H](N)[C@H]6O[C@H]6O[C@H](CN)[C@@H](O)[C@H](O)[C@H]6N)[C@H](O)[C@@H]5O[C@H]5O[C@@H](CN)[C@@H](O)[C@H](O)[C@H]5N)nn4)C(=O)N[C@@H](Cc4c[nH]cn4)C(N)=O)c3)cs2)cc1`, the Kd in [1] was determined as 274 nM; in assay [3] it was 168 nM; in assay [4], 162 nM. For the same molecule, the Ratio in [2] turned out to be 1.7; in assay [7] it was 1. Moreover, in assay [5], the IC50 was less than 5000 nM.
Regarding `NC[C@@H]1O[C@H](O[C@H]2[C@@H](O)[C@H](O[C@@H]3[C@@H](O)[C@H](N)C[C@H](N)[C@H]3O[C@H]3O[C@H](CN)[C@@H](O)[C@H](O)[C@H]3N)O[C@@H]2CO)[C@H](N)[C@@H](O)[C@@H]1O` [FRAMYCETIN], the Kd in assay [1] was found to be 1950 nM; in [3] it was 1420 nM; in [4], 1390 nM. For the same molecule, the figures for the Ratio in assay [2] and in assay [7] were 1.4 and 1, respectively.
Turning to `Cc1ccc(C(=O)Nc2nc(-c3cccc(NC(=O)CCC(=O)N[C@@H](Cc4cn(C[C@H]5O[C@@H](O[C@@H]6[C@@H](O)[C@H](N)C[C@H](N)[C@H]6O[C@H]6O[C@H](CN)[C@@H](O)[C@H](O)[C@H]6N)[C@H](O)[C@@H]5O[C@H]5O[C@@H](CN)[C@@H](O)[C@H](O)[C@H]5N)nn4)C(=O)N[C@@H](CCCCN)C(N)=O)c3)cs2)cc1`, the results for the Kd in [1], in assay [3] and in [4] were 877 nM, 405 nM and 348 nM, respectively. Moreover, the figures for the Ratio in assay [2] and in assay [7] were 2.5 and 1.2, respectively.
On to `CC(=O)Nc1nc(-c2cccc(NC(=O)CCC(=O)N[C@@H](Cc3cn(C[C@H]4O[C@@H](O[C@@H]5[C@@H](O)[C@H](N)C[C@H](N)[C@H]5O[C@H]5O[C@H](CN)[C@@H](O)[C@H](O)[C@H]5N)[C@H](O)[C@@H]4O[C@H]4O[C@@H](CN)[C@@H](O)[C@H](O)[C@H]4N)nn3)C(=O)N[C@@H](Cc3c[nH]cn3)C(N)=O)c2)cs1`, for which the deltaG in [9] is -9.92 kcal/mol. In addition, the dissociation constant (Kd) in [1] amounted to 80.9 nM; in [3], 50.4 nM; in assay [4] it was 50.3 nM. The Ratio in assay [2] worked out at 1.6; in assay [7], 1. Also, in [5], the 50% inhibitory concentration (IC50) was less than 5000 nM.

As usually defined, the Kd is the constant that tells how readily two partners part at equilibrium. The term IC50 denotes the midpoint of a concentration-inhibition curve.
